Among the data in ChEMBL document CHEMBL5653631, “A Potent and Selective ULK1 Inhibitor Suppresses Autophagy and Sensitizes Cancer Cells to Nutrient Stress” (iScience, 2018) are fold change (FC) and inhibition values, retold here.

Molecules are shown by their SMILES.

Assay [1] has as its target Fibroblast growth factor receptor 3 (Homo sapiens) (UniProt P22607). In words: Inhibition of human recombinant FGFR3 at 40 nM related to control ULK1.
In assay [2] the target is Mitogen-activated protein kinase 8 (Homo sapiens) (UniProt P45983). In words: Inhibition of human recombinant JNK1 at 40 nM in presence of ATP by radiometric assay relative to control.
In assay [3] the target is Mast/stem cell growth factor receptor Kit (Homo sapiens) (UniProt P10721). The assay is described as follows: Inhibition of human recombinant KIT at 40 nM related to control ULK1.
Assay [4] deals with T1, SNF-related serine/threonine-protein kinase (Homo sapiens) (UniProt Q9NRH2).
T1 sequence (whole entry): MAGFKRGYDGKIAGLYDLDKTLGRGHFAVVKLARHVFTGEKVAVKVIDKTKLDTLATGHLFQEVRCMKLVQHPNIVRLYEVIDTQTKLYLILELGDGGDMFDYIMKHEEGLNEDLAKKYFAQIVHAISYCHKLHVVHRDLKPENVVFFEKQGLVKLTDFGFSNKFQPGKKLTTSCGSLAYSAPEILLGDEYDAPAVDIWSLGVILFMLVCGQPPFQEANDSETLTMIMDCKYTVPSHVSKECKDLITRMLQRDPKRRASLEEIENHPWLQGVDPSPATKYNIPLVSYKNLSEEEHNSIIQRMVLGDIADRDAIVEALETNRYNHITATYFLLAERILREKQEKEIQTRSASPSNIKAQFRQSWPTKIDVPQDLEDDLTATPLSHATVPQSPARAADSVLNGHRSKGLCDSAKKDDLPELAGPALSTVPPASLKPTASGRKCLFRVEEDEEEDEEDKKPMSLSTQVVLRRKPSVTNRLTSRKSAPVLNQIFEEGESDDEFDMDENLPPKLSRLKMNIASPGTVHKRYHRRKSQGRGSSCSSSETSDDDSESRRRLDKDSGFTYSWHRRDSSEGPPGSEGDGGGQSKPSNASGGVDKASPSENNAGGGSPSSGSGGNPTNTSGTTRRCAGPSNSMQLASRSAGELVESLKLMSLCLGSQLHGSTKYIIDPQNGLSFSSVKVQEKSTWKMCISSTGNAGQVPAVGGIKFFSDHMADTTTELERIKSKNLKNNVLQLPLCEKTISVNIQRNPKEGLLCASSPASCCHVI
The assay is described as follows: Inhibition of human recombinant SNRK at 40 nM related to control ULK1.

For assay [5], the target named is T2, Aurora kinase C (Homo sapiens) (UniProt Q9UQB9).
T2 sequence (whole entry): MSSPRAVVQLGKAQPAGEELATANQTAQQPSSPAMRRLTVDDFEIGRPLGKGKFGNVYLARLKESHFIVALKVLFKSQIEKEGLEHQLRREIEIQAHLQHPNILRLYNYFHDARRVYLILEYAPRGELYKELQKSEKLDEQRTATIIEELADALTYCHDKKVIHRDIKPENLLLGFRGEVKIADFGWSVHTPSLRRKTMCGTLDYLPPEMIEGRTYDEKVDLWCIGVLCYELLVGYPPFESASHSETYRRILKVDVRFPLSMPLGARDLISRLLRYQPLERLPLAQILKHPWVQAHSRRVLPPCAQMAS
The assay is described as follows: Inhibition of human recombinant AurC at 40 nM related to control ULK1. In outline:
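Radiometric activity assays in a panel of 327 human recombinant kinases, each run in duplicate at one inhibitor concentration. Activity remaining is expressed as percent of vehicle control, and percent inhibition is calculated as 100% minus percent activity remaining.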

For assay [6], the target named is Death-associated protein kinase 3 (Homo sapiens) (UniProt O43293). The assay is described as follows: Inhibition of human recombinant DAPK3 at 500 nM in presence of ATP by radiometric assay relative to control.
Assay [7] has as its target T3, MAP kinase-activated protein kinase 5 (Homo sapiens) (UniProt Q8IW41).
T3 sequence (whole entry): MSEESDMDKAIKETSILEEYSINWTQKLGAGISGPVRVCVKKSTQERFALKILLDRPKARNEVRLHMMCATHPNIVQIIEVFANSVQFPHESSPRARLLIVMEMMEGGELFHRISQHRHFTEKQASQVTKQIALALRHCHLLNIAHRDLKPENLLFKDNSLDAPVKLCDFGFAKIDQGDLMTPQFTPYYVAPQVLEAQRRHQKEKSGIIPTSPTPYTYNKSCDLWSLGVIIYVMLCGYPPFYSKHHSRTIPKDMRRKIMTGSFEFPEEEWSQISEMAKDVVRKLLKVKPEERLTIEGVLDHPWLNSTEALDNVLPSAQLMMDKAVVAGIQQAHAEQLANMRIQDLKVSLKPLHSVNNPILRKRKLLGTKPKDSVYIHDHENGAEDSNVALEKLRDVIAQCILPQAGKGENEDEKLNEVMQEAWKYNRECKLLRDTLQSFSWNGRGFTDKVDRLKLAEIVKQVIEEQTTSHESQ
The assay is described as follows: Inhibition of human recombinant MAPKAPK5 at 500 nM in presence of ATP by radiometric assay relative to control.

Assay [8] concerns the target Tyrosine-protein kinase Fer (Homo sapiens) (UniProt P16591). In words: Inhibition of human recombinant FER at 500 nM related to control ULK1.
The target of assay [9] is Eukaryotic translation initiation factor 2-alpha kinase 1 (Homo sapiens) (UniProt Q9BQI3). In words: Inhibition of human recombinant HRI at 500 nM related to control ULK1.
Assay [10] concerns the target Protein kinase C beta type (Homo sapiens) (UniProt P05771). In words: Inhibition of human recombinant PKCb at 500 nM related to control ULK1.
Assay [11] deals with Casein kinase I isoform gamma-3 (Homo sapiens) (UniProt Q9Y6M4). The assay is described as follows: Inhibition of human recombinant CK1g3 at 500 nM related to control ULK1.
Assay [12] has as its target Vascular endothelial growth factor receptor 1 (Homo sapiens) (UniProt P17948). In words: Inhibition of human recombinant FLT1 at 15 nM in presence of ATP by radiometric assay relative to control.
Assay [13] has as its target T4, Serine/threonine-protein kinase Nek3 (Homo sapiens) (UniProt P51956).
T4 sequence (whole entry): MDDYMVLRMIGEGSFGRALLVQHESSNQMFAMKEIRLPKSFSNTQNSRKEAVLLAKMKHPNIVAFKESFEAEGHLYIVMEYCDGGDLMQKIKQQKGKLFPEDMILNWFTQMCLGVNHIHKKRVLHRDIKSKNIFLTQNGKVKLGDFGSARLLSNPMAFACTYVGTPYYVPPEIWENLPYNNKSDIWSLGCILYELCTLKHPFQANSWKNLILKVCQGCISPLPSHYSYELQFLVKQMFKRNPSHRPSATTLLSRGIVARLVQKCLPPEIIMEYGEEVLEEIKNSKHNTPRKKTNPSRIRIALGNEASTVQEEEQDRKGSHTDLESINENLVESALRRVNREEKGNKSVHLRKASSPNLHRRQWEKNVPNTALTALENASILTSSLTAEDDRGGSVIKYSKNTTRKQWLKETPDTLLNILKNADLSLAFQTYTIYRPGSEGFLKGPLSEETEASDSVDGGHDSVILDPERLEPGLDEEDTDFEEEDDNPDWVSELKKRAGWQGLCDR
In words: Inhibition of human recombinant NEK3 at 15 nM related to control ULK1.

Mitogen-activated protein kinase 8 (Homo sapiens), sequence (P45983 whole entry): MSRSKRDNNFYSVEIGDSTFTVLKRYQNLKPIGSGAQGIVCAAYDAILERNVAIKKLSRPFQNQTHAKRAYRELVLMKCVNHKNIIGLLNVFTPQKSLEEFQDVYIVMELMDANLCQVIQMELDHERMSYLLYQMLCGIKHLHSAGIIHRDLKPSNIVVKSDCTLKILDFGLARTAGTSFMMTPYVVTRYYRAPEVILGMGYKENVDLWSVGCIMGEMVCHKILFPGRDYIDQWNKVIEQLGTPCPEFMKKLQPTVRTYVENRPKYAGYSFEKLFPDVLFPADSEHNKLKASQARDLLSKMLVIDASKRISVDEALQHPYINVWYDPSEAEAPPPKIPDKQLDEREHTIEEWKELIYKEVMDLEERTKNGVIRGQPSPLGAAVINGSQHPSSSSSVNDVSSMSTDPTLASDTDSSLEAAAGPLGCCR
Fibroblast growth factor receptor 3 (Homo sapiens), sequence (P22607 23-806 limits assumed): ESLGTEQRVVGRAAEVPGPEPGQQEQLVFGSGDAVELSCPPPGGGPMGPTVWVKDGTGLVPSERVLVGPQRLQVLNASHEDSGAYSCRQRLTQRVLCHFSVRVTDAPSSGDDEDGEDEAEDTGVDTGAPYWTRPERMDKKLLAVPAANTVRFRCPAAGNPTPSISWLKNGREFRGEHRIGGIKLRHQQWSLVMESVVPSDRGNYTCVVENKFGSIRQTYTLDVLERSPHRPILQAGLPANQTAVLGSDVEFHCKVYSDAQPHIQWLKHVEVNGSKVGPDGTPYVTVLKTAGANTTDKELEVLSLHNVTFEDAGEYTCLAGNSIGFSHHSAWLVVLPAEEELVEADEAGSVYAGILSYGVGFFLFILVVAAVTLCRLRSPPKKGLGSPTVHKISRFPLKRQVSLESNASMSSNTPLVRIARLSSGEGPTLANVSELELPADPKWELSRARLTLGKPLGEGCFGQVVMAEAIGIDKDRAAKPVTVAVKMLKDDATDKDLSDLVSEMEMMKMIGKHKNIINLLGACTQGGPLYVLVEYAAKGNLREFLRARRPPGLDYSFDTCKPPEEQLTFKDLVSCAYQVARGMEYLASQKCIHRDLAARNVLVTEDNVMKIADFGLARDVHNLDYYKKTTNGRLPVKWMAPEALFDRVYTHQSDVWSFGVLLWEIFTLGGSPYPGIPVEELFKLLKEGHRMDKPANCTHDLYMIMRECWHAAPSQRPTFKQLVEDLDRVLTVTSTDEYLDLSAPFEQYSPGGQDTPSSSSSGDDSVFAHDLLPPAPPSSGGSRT
Eukaryotic translation initiation factor 2-alpha kinase 1 (Homo sapiens), sequence (Q9BQI3 whole entry): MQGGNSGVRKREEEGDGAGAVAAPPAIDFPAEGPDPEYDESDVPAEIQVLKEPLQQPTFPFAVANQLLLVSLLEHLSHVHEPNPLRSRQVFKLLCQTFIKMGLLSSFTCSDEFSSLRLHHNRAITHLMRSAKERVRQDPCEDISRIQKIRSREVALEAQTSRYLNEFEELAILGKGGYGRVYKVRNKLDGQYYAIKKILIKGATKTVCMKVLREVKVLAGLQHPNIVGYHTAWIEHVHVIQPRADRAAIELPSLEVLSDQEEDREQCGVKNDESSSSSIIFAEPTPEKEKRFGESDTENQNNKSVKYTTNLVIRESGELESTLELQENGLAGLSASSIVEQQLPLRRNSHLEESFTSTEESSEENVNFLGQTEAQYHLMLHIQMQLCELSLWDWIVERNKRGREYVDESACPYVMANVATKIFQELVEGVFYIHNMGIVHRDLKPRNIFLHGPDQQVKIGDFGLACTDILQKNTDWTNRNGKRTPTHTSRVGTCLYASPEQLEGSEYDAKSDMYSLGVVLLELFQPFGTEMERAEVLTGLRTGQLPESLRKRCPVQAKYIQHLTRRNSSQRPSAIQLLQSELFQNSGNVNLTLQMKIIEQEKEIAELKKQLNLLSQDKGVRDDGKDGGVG
Death-associated protein kinase 3 (Homo sapiens), sequence (O43293 whole entry, looked up): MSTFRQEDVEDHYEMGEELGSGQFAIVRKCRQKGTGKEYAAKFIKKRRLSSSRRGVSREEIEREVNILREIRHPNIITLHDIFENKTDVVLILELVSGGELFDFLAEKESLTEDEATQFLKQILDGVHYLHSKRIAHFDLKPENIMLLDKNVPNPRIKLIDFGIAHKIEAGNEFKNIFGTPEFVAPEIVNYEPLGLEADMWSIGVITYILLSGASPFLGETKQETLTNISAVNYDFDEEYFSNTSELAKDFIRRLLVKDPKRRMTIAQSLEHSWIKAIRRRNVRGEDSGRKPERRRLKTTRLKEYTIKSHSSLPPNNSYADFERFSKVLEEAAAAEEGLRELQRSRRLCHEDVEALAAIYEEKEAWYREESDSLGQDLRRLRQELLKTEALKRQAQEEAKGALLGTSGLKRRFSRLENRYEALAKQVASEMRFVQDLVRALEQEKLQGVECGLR
Casein kinase I isoform gamma-3 (Homo sapiens), sequence (Q9Y6M4 whole entry, looked up, canonical isoform): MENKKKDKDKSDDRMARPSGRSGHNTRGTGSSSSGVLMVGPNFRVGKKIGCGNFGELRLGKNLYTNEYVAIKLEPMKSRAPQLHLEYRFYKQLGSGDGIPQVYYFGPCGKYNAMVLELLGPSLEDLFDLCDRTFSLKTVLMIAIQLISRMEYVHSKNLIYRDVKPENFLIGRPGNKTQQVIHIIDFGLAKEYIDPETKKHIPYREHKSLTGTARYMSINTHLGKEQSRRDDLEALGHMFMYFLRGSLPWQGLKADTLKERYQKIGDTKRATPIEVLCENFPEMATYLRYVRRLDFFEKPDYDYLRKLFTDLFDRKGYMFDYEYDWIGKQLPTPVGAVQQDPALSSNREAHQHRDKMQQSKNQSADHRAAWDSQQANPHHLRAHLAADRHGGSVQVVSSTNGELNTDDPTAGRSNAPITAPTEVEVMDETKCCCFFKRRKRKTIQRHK
Protein kinase C beta type (Homo sapiens), sequence (P05771 2-671 limits assumed): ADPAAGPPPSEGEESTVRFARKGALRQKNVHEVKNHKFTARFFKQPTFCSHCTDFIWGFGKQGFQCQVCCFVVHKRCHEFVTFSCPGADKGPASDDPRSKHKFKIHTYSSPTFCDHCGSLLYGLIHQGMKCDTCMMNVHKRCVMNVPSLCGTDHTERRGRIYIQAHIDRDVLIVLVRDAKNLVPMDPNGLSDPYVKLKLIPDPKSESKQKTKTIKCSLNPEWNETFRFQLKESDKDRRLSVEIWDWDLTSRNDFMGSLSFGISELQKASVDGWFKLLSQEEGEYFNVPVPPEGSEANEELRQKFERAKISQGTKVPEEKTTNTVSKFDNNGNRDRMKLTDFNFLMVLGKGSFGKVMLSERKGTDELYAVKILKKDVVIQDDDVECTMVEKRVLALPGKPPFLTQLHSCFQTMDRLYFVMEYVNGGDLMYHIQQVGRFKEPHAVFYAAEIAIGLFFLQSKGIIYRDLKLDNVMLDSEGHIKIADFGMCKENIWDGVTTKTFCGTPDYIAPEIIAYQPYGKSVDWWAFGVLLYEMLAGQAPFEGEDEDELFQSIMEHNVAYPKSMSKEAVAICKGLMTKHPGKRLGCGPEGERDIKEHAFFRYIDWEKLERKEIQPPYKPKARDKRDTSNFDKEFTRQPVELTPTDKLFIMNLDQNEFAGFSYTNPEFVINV
Mast/stem cell growth factor receptor Kit (Homo sapiens), sequence (P10721 whole entry): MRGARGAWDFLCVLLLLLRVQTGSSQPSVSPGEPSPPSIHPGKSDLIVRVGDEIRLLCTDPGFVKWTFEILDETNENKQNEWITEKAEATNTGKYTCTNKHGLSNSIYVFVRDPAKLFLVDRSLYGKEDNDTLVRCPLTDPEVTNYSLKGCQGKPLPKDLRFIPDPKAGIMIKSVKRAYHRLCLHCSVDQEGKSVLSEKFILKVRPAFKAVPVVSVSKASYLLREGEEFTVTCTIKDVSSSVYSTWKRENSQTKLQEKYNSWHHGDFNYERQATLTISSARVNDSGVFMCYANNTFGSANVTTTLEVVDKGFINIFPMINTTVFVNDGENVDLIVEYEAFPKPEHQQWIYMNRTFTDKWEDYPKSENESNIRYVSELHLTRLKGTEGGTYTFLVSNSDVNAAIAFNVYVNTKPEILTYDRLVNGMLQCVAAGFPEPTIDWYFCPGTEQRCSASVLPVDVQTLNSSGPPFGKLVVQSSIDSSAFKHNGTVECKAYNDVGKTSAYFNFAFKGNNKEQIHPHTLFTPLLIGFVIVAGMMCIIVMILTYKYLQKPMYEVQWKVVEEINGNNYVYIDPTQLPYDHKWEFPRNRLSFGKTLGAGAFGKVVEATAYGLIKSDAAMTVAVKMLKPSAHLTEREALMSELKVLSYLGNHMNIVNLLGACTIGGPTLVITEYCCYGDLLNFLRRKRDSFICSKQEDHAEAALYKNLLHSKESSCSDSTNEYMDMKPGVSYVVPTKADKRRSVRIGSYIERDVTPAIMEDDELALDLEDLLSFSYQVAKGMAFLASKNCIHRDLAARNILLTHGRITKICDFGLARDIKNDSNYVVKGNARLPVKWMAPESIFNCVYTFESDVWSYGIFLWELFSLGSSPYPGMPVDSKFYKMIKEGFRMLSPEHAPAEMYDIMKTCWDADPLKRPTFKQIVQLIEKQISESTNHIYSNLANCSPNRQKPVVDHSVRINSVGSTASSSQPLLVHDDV

For `O=C(N[C@@H](C1CC1)C(F)(F)F)c1cc(-c2cnn3cc(-c4ccc(F)cc4)cnc23)cs1`, the fold change (FC) in [1], in assay [3], in assay [4] and in [5] was 0 throughout. Moreover, the inhibition (commonly the drop in the measured response relative to a control, in per cent) in assay [2] came out at 0%.
With `CNC(=O)c1ccccc1Oc1nc(Nc2cc(OC)c(OC)c(OC)c2)ncc1Br`, the inhibition is 10% in assay [6] and 0% in assay [7]. Besides, the fold change (FC) in assay [8] came to 0; in [9] it was 0; in [10] it was 0.09; in assay [11] it was 0.
`CC(C)[C@H](NC(=O)c1cc(-c2cnn3cc(-c4ccc(OCCN5CCCCC5)cc4)cnc23)cs1)C(F)(F)F`: in assay [12], the inhibition is 9%. Further, the fold change (FC) in assay [13] was 0.01.
